Laboratory results: ChEMBL document CHEMBL4145447, “4-arylamidobenzyl substituted 5-bromomethylene-2(5H)-furanones for chronic bacterial infection” (Eur J Med Chem, 2018)

Key:
[1] = target: Elastase (Pseudomonas aeruginosa (strain ATCC 15692 / PAO1 / 1C / PRS 101 / LMG12228)) (UniProt P14756); test: Inhibition of Pseudomonas aeruginosa PAO1 GFP-fused quorum sensing lasB at 10 uM measured every 15 mins up to 12 hrs by GFP reporter gene assay relative to control
In short: (§1)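 GFP reporter strains of P. aeruginosa PAO1 (lasB-, rhlA- or pqsA-promoter fused to unstable gfp(ASV)) grown overnight in LB at 37 °C, 200 rpm, 18 h, then diluted 1:100. Culture mixed 1:1 with compound diluted in LB from 10 mM DMSO stock (0.1% DMSO final). Fluorescence (ex 485/em 528 nm) read every 15 min at 37 °C for ≥12 h.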

[2] = system: Pseudomonas aeruginosa PAO1; test: Inhibition of Pseudomonas aeruginosa PAO1 GFP-fused quorum sensing rhlA at 10 uM measured every 15 mins up to 12 hrs by GFP reporter gene assay relative to control; in short: as §1
[3] = target: T1, Anthranilate--CoA ligase (Pseudomonas aeruginosa (strain ATCC 15692 / DSM 22644 / CIP 104116 /JCM 14847 / LMG 12228 / 1C / PRS 101 / PAO1)) (UniProt Q9I4X3); test: Inhibition of Pseudomonas aeruginosa PAO1 GFP-fused quorum sensing pqsA at 10 uM measured every 15 mins up to 12 hrs by GFP reporter gene assay relative to control; in short: as §1
T1 sequence (whole entry): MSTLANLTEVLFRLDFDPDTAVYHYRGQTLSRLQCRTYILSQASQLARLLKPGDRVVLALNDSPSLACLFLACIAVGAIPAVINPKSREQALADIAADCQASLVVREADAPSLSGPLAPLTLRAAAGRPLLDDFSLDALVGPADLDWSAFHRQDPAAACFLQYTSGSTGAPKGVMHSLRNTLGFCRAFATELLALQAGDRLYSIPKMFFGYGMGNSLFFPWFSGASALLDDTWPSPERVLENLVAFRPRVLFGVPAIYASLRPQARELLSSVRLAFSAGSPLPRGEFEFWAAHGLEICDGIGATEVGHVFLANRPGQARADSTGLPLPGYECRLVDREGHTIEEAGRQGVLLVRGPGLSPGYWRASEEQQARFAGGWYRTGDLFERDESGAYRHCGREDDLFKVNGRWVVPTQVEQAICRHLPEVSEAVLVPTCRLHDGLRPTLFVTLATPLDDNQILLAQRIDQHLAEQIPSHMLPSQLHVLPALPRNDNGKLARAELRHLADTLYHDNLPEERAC

RAW264.7 [4] = test: Anti-inflammatory activity in mouse RAW264.7 cells assessed as inhibition of LPS-induced NO production at 10 uM preincubated for 2 hrs followed by LPS stimulation and measured after 48 hrs by Griess method relative to control; type: functional
In short: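 RAW264.7 cells seeded at 5 × 10^4/well and cultured 18 h, then given 10 µM compound plus LPS 100 ng/mL for 48 h at 37 °C. Supernatant mixed 1:1 with Griess reagent (1% sulfanilamide, 0.1% naphthylethylenediamine in 5% phosphoric acid) for 10 min; nitrite read at OD540.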

[5] = Cytotoxicity against mouse RAW264.7 cells assessed as cell viability at 5 uM after 48 hrs by MTT assay relative to control; type: cell-based; conditions: read-out: Activity
In short: (§2)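 MTT viability: RAW264.7 cells (4 × 10^4/well) in DMEM + 10% FBS exposed to compounds diluted in DMEM for 48 h. MTT 0.5 mg/mL added for 4 h in the dark, formazan dissolved in DMSO, read at 570 nm. Viability = treated/medium-only control × 100; three independent experiments.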

[6] = Cytotoxicity against mouse RAW264.7 cells assessed as cell viability at 10 uM after 48 hrs by MTT assay relative to control; type: cell-based; conditions: read-out: Activity; in short: as §2
RAW264.7 [7] = test: Anti-inflammatory activity in mouse RAW264.7 cells assessed as inhibition of LPS-induced TNF-alpha production by measuring TNF-alpha level at 10 uM preincubated for 2 hrs followed by LPS stimulation and measured after 6 hrs by ELISA (reference value: 11922 +/- 628.4 pg/ml); type: functional
RAW264.7 [8] = test: Anti-inflammatory activity in mouse RAW264.7 cells assessed as inhibition of LPS-induced TNF-alpha production by measuring TNF-alpha level at 10 uM preincubated for 2 hrs followed by LPS stimulation and measured after 12 hrs by ELISA (reference value: 21561.3 +/- 857 pg/ml); type: functional
RAW264.7 [9] = test: Anti-inflammatory activity in mouse RAW264.7 cells assessed as inhibition of LPS-induced TNF-alpha production by measuring TNF-alpha level at 10 uM preincubated for 2 hrs followed by LPS stimulation and measured after 24 hrs by ELISA (reference value: 24216 +/- 498.7 pg/ml); type: functional
RAW264.7 [10] = test: Anti-inflammatory activity in mouse RAW264.7 cells assessed as inhibition of LPS-induced IL-6 production by measuring […] level at 10 uM preincubated for 2 hrs followed by LPS stimulation and measured after 6 hrs by ELISA (reference value: 94.6 +/- 5.9 pg/ml); type: functional
RAW264.7 [11] = test: Anti-inflammatory activity in mouse RAW264.7 cells assessed as inhibition of LPS-induced IL-6 production by measuring […] level at 10 uM preincubated for 2 hrs followed by LPS stimulation and measured after 12 hrs by ELISA (reference value: 175.2 +/- 10.2 pg/ml); type: functional
Mus musculus [12] = test: Anti-inflammatory activity in LPS-induced sepsis shock mouse model assessed as survival rate at 20 mg/kg, iv pretreated daily for 5 days followed LPS treatment on day 5 at 1 hr post last dose and measured after 7 days relative to control; type: functional
In short: (§3)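 Male SPF mice, randomly grouped, dosed i.v. with compound dissolved in DMSO and diluted in physiological saline; vehicle group given a similar volume. LPS was injected on day 5, 1 h after the last administration. Survival was recorded every 12 h for 7 days after LPS, with 11 animals per group per figure legend.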

Mus musculus [13] = test: Anti-inflammatory activity in LPS-induced sepsis shock mouse model assessed as survival rate at 1 mg/kg, iv pretreated daily for 5 days followed LPS treatment on day 5 at 1 hr post last dose and measured after 7 days relative to control; type: functional; in short: as §3
RAW264.7 [14] = test: Anti-inflammatory activity in mouse RAW264.7 cells assessed as inhibition of LPS-induced IL-6 production by measuring IL-6 level at 10 uM preincubated for 2 hrs followed by LPS stimulation and measured after 24 hrs by ELISA (reference value: 407.6 +/- 16.7 pg/ml)

Sequence of Elastase (Pseudomonas aeruginosa (strain ATCC 15692 / PAO1 / 1C / PRS 101 / LMG12228)) (P14756 198-498 limits assumed): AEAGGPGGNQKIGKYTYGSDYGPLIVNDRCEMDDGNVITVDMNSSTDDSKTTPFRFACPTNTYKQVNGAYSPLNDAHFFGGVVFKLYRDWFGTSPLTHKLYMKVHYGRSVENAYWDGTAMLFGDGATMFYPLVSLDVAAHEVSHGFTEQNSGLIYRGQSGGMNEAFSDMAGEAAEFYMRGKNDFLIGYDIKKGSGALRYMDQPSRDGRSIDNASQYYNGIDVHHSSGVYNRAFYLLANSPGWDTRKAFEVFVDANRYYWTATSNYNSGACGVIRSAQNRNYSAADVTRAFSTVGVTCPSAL

inhibition [1] [%]	inhibition [2] [%]	inhibition [3] [%]	Structure (SMILES)	inhibition at 10 µM (RAW264.7 [4]) [%]	also measured
16.1	17.2	34.5	O=C1C=C(Cc2ccc(NC(=O)c3ccccc3)cc2)C(=CBr)O1	46.2	–
17.3	13.6	20.4	O=C1C=C(Cc2ccc(NC(=O)c3ccco3)cc2)C(=CBr)O1	59.9	–
21.2	20.2	28.2	O=C1C=C(Cc2ccc(NC(=O)c3ccccc3)cc2)C(=C(Br)Br)O1	30.3	–
19.2	19.2	24.8	O=C(Cc1ccccc1)Nc1ccc(CC2=CC(=O)OC2=C(Br)Br)cc1	44.1	–
21.4	24	20.2	O=C1C=C(Br)/C(=C/Br)O1	–	–
–	–	–	O=C(Nc1ccccc1)c1cc([N+](=O)[O-])ccc1Cl	–	viability at 48 h, 5 µM [5]: 99.1%
12.2	10.6	24.3	COc1ccc(C=CC(=O)Nc2ccc(CC3=CC(=O)O/C3=C/Br)cc2)cc1	61	–
10.4	20	27.9	O=C(Cc1ccc(Br)cc1)Nc1ccc(CC2=CC(=O)OC2=C(Br)Br)cc1	50.7	–
9.48	18.1	16.2	O=C(/C=C/c1ccccc1)Nc1ccc(CC2=CC(=O)OC2=C(Br)Br)cc1	54.4	–
20	19.6	26.4	O=C1C=C(Cc2ccc(NC(=O)c3cccs3)cc2)C(=C(Br)Br)O1	39.9	–
10.2	23.9	20.3	O=C1C=C(Cc2ccc(NC(=O)c3cccs3)cc2)C(=CBr)O1	54.2	–
14.2	16.4	24.5	Cc1ccc(CC(=O)Nc2ccc(CC3=CC(=O)OC3=C(Br)Br)cc2)cc1	19	–
5.03	12.9	21.9	COc1ccc(/C=C/C(=O)Nc2ccc(CC3=CC(=O)OC3=C(Br)Br)cc2)cc1	44.3	–
14.9	15.2	20.6	O=C(CCc1ccccc1)Nc1ccc(CC2=CC(=O)OC2=CBr)cc1	64.8	–
24.9	17.2	40.8	O=C(Cc1ccc(Br)cc1)Nc1ccc(CC2=CC(=O)OC2=CBr)cc1	64.9	–
11	19.5	22.9	O=C(CCc1ccccc1)Nc1ccc(CC2=CC(=O)OC2=C(Br)Br)cc1	48.1	–
14.8	11.8	26.4	COc1ccc(CC(=O)Nc2ccc(CC3=CC(=O)OC3=CBr)cc2)cc1	39.3	–
–	–	–	COc1ccc2c(c1)c(CC(=O)O)c(C)n2C(=O)c1ccc(Cl)cc1 [INDOMETHACIN]	29.4	Activity (RAW264.7 [7]): 10850 pg/mL; Activity (RAW264.7 [8]): 19664 pg/mL; Activity (RAW264.7 [9]): 20772 pg/mL; Activity (RAW264.7 [10]): 59.6 pg/mL; Activity (RAW264.7 [11]): 120.7 pg/mL; Activity (RAW264.7 [14]): 286.6 pg/mL
22.9	23.6	34.6	O=C1C=C(Cc2ccc(NC(=O)c3ccco3)cc2)C(=C(Br)Br)O1	44.5	–
9.79	7.66	19.5	COc1cc(CC(=O)Nc2ccc(CC3=CC(=O)OC3=C(Br)Br)cc2)cc(OC)c1OC	21.2	–
11.8	13.8	20.6	COc1ccc(CC(=O)Nc2ccc(CC3=CC(=O)OC3=C(Br)Br)cc2)cc1	25.2	–
19	18.2	29.8	Cc1ccc(CC(=O)Nc2ccc(CC3=CC(=O)OC3=CBr)cc2)cc1	29.4	–
19.1	19.2	19.3	O=C(Cc1c(Cl)cccc1Cl)Nc1ccc(CC2=CC(=O)OC2=C(Br)Br)cc1	53.5	–
8.53	5.57	20.3	COc1cc(CC(=O)Nc2ccc(CC3=CC(=O)OC3=CBr)cc2)cc(OC)c1OC	34.3	–
16.9	15.2	17.6	O=C(Cc1c(Cl)cccc1Cl)Nc1ccc(CC2=CC(=O)OC2=CBr)cc1	66.6	–
9.49	15.9	20	O=C(Cc1ccc(F)cc1)Nc1ccc(CC2=CC(=O)OC2=C(Br)Br)cc1	59.2	–
18	17.3	25.8	O=C(Cc1ccccc1)Nc1ccc(CC2=CC(=O)OC2=CBr)cc1	59.5	–

Structure (SMILES)	inhibition [1] [%]	inhibition [2] [%]	inhibition [3] [%]	inhibition at 10 µM (RAW264.7 [4]) [%]	also measured
CN(CCOc1ccc(CC2SC(=O)NC2=O)cc1)c1ccccn1 (stereo not given) [ROSIGLITAZONE]	7.43	15.5	9.19	16.6	viability at 48 h, 10 µM [6]: 99%; Activity (RAW264.7 [7]): 11311.3 pg/mL; Activity (RAW264.7 [8]): 20616 pg/mL; Activity (RAW264.7 [9]): 22226 pg/mL; Activity (RAW264.7 [10]): 64.8 pg/mL; Activity (RAW264.7 [11]): 140 pg/mL; survival at 20 mg/kg (Mus musculus [12]): 45.5%; survival at 1 mg/kg (Mus musculus [13]): 36.5%; Activity (RAW264.7 [14]): 345.6 pg/mL
